The test system of data set [1] is Orthopoxvirus vaccinia. Put plainly: Inhibition of N7-MTase activity of Vaccinia virus mRNA capping enzyme D1/D12 complex using GpppAC4 and [3H]SAM as substrate at 50 uM preincubated with enzyme followed by substrate addition and measured after 30 mins by filter binding assay. In outline: (§1)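 Filter binding assay in 40 mM Tris-HCl pH 8.0, 1 mM DTT, 1 mM MgCl2, 2 µM SAM, 0.1 µM 3H-SAM and 0.7 µM GpppAC4 RNA. Enzyme is nsp14 (50 nM), hRNMT (50 nM) or vaccinia D1–D12 (41 U). Compound is at 50 µM with 5% final DMSO. Reactions run 30 min at 30 °C, are stopped by ice-cold water dilution, and 3H on DEAE filters is counted. Percent inhibition is relative to a 5% DMSO control, mean of three experiments.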

Data set [2] has as its system Severe acute respiratory syndrome-related coronavirus. Put plainly: Binding affinity to SARS-CoV nsp14 assessed as increase in melting temperature at 1 mM at pH 7.5 by differential scanning fluorimetry. In outline: (§2)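 Purified SARS-CoV nsp14 (5 µM) in 20 mM HEPES pH 7.5, 150 mM NaCl and 1X SYPRO orange, with 1 mM compound (DMSO stock; SAM and sinefungin from water). Protein is mixed with compound before dye is added. Fluorescence is read from 20 to 95 °C at 0.2 °C/min. Tm comes from curve fitting, and ΔTm is taken against a 5% DMSO control.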
(In DSF a fluorescence change marks the thermal transition of the protein.)

Data set [3] deals with Orthopoxvirus vaccinia. The experiment in a line: Inhibition of 2'-O-methyltransferase activity of Vaccinia virus VP39 at 200 uM.
The subject of data set [4] is Dengue virus. Put plainly: Inhibition of 2'-O-methyltransferase in Dengue virus at 200 uM.
Data set [5] deals with RNA-N7 MTase (mRNA cap guanine-N(7) methyltransferase) (Homo sapiens, UniProt O43148). Put plainly: Inhibition of N-terminal His6-tagged human RNA-N7 MTase expressed in Escherichia coli using GpppAC4 and [3H]SAM as substrate at 50 uM preincubated with enzyme followed by substrate addition and measured after 30 mins by filter binding assay. Particulars: probe GpppAC4 and [3H]SAM. The method in brief:
as §1

The subject of data set [6] is Severe acute respiratory syndrome-related coronavirus. Put plainly: Inhibition of 2'-O-MTase activity of SARS-CoV nsp10/16 complex at 200 uM.
Data set [7] in a line: Inhibition of N7-MTase activity of N-terminal His6-tagged SARS-CoV nsp14 expressed in Escherichia coli using GpppAC4 and [3H]SAM as substrate preincubated with enzyme followed by substrate addition and measured after 30 mins by filter binding assay. Also noted: species or system Severe acute respiratory syndrome-related coronavirus. The method in brief:
(§3)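 Dose-response filter binding assay with nsp14 or hRNMT (each 50 nM) pre-incubated with increasing compound concentrations (5% final DMSO). Then 0.7 µM GpppAC4, 2 µM SAM and 0.1 µM 3H-SAM are added in Tris pH 8.0/DTT/MgCl2, 30 min at 30 °C. IC50 is taken from a Hill slope fit, mean of three independent experiments.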

For data set [8], the system named is Severe acute respiratory syndrome-related coronavirus. Put plainly: Binding affinity to SARS-CoV nsp14 assessed as melting temperature at 1 mM at pH 7.5 by differential scanning fluorimetry. The method in brief:
as §2

The target in data set [9] is mRNA cap guanine-N(7) methyltransferase (Homo sapiens, UniProt O43148). Put plainly: Inhibition of N-terminal His6-tagged human RNA-N7 MTase expressed in Escherichia coli using GpppAC4 and [3H]SAM as substrate preincubated with enzyme followed by substrate addition and measured after 30 mins by filter binding assay. In outline: as §3
The test system of data set [10] is West Nile virus. The experiment in a line: Inhibition of 2'-O-methyltransferase in West-Nile virus at 200 uM.
Data set [11] relates to Zika virus. The experiment in a line: Inhibition of 2'-O-methyltransferase in Zika virus at 200 uM.
Data set [12] relates to Severe acute respiratory syndrome-related coronavirus. Put plainly: Inhibition of N7-MTase activity of N-terminal His6-tagged SARS-CoV nsp14 expressed in Escherichia coli using GpppAC4 and [3H]SAM as substrate at 50 uM preincubated with enzyme followed by substrate addition and measured after 30 mins by filter binding assay. The method in brief:
as §1

Data set [13] can be described thus: Binding affinity to SARS-CoV nsp14 by TSA based analysis. Further details: species or system Severe acute respiratory syndrome-related coronavirus. The method in brief: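 Thermal shift assay with nsp14 (5 µM) in HEPES pH 7.5/NaCl/SYPRO orange, using increasing compound concentrations and a 20–95 °C ramp. Apparent KD is obtained by nonlinear regression with a one-site specific binding Hill slope equation.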

Molecules are shown by their SMILES. Activity calls are given as the source filed them. The calls are words filed in the database; no cut-off is given here. Bounds are passed on as bounds.

RNA-N7 MTase (mRNA cap guanine-N(7) methyltransferase), sequence (O43148 whole entry): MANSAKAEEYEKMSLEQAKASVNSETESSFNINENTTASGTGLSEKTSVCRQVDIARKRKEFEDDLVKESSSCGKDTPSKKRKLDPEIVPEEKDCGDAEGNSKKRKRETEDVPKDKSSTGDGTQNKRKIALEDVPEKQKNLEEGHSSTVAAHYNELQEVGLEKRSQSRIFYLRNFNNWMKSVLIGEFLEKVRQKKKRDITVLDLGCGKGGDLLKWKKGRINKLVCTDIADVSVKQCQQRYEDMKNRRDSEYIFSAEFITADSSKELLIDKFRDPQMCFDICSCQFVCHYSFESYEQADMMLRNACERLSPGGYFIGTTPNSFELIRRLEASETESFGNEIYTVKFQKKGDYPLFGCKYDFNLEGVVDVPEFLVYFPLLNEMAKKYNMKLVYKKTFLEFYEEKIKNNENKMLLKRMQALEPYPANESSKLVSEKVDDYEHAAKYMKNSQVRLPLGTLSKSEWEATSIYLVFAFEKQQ
mRNA cap guanine-N(7) methyltransferase, sequence (O43148 whole entry): as above

For `COc1ccc(S(=O)(=O)N(CCO[C@@H]2[C@H](O)C(CO)O[C@H]2n2cnc3c(N)ncnc32)CC2O[C@@H](n3cnc4c(N)ncnc43)[C@H](O)[C@@H]2O)c([N+](=O)[O-])c1` (single isomer, unassigned), the inhibition in data set [1] came to 4.6%; in [12], 96.6%. Further, the ΔTm in data set [2] came to 4.6 °C. Besides, the inhibition result in [3], in data set [4], in data set [6], in data set [10] and in data set [11] was “inactive” in each case. In data set [5], this compound displayed an inhibition at 0.5 h, 50 µM of 31.8%. For the same compound, the figures for the IC50 in [7] and in [9] were 3.9 µM and above 500 µM, respectively. In data set [8], the Tm is above 40 °C.

Consider `Nc1ncnc2c1ncn2[C@@H]1OC(CN(CCO[C@@H]2[C@H](O)C(CO)O[C@H]2n2cnc3c(N)ncnc32)S(=O)(=O)c2ccc(Cl)c([N+](=O)[O-])c2)[C@@H](O)[C@H]1O` (single isomer, unassigned), for which the inhibition was 2.8% in [1] and 97.2% in data set [12]. In addition, in [2], the ΔTm came to 10.8 °C. Moreover, the inhibition result in [3], in [4], in data set [6], in [10] and in data set [11] was “inactive” throughout. The inhibition at 0.5 h, 50 µM in data set [5] amounted to 33.9%. Besides, the IC50 stood at 0.6 µM in data set [7] and 247 µM in [9]. In data set [8], the Tm was above 40 °C. In data set [13], this compound came in with a Kd of 1.3 µM.

With `COc1cc([N+](=O)[O-])ccc1S(=O)(=O)N(CCO[C@@H]1[C@H](O)C(CO)O[C@H]1n1cnc2c(N)ncnc21)CC1O[C@@H](n2cnc3c(N)ncnc32)[C@H](O)[C@@H]1O` (single isomer, unassigned), the inhibition was found to be 5.3% in data set [1] and 47.6% in data set [12]. Moreover, the ΔTm in data set [2] is 4.6 °C. Also, the inhibition result in [3], in data set [4], in [6], in [10] and in data set [11] was “inactive” in each case. In data set [5], this compound had an inhibition at 0.5 h, 50 µM of 44.2%. The results for the concentration for half-maximal inhibition (IC50) in data set [7] and in data set [9] were 70.4 µM and 169 µM, respectively. Also, the Tm in [8] was above 40 °C.

Take `Nc1ncnc2c1ncn2[C@@H]1OC(CN(CCO[C@@H]2[C@H](O)C(CO)O[C@H]2n2cnc3c(N)ncnc32)S(=O)(=O)c2ccc(C(F)(F)F)cc2[N+](=O)[O-])[C@@H](O)[C@H]1O` (single isomer, unassigned): the inhibition in [1] is 10.1%; in data set [12], 94.6%. Also, in [2], the ΔTm amounted to 4.6 °C. In addition, the inhibition entry in [3], in data set [4], in data set [6], in data set [10] and in data set [11] was “inactive” each time. This compound also came in with an inhibition at 0.5 h, 50 µM in [5] of 23.3%. The values for the half-inhibitory concentration (IC50) in data set [7] and in data set [9] were 5.7 µM and 276 µM, respectively. In data set [8], the Tm was above 40 °C.

The inhibition is how much of the control response was suppressed. For orientation: ΔTm means the change in melting temperature against a reference sample. As a reminder, the IC50 is the point on the concentration scale where inhibition reaches its midpoint. Broadly, the Kd is a measure of binding affinity in units of concentration. A higher Kd goes with a looser complex.
